In brackets after ≈: the same amount, converted by molar mass.
Key:
Escherichia coli = experiment: Antibacterial activity against Escherichia coli MTCC 443 after 24 hrs by broth microdilution method; format: functional; settings: MTCC 443, 24 h
In short: (§1)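 Broth tube dilution MIC in Brain Heart Infusion broth, triplicate per strain. Strains were subcultured at 35 °C for 48 h, then log-phase inoculum was grown from 3–5 colonies at 35 °C for 2–6 h and adjusted to 0.5 McFarland. […] serial dilutions were made over 10 tubes, with a media-plus-culture tube as negative control. Incubation was 24 h at 37 °C, and growth was read as turbidity.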

[1] = In vitro anti-inflammatory activity using hen egg assessed as inhibition of heat-induced egg albumin denaturation at 31.25 ug/ml incubated at 37 +/- 2 degC for 15 mins followed by incubation at 70 degC for 5 mins by UV spectrophotometric method relative to control; format: functional
In short: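 The 5 mL mix held 0.2 mL fresh hen egg albumin, 2.8 mL PBS pH 6.4 and 2 mL test solution, with water in place of test solution as control. It was held 15 min at 37±2 °C, heated 5 min at 70 °C and cooled, then absorbance was read at 660 nm against a vehicle blank. % inhibition = 100×(Abs control − Abs sample)/Abs control.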

Enterococcus faecalis = experiment: Antibacterial activity against Enterococcus faecalis MTCC 35550 after 24 hrs by broth microdilution method; format: functional; settings: MTCC 35550, 24 h; in short: as §1
Staphylococcus aureus = experiment: Antibacterial activity against Staphylococcus aureus MTCC 12598 after 24 hrs by broth microdilution method; format: functional; settings: MTCC 12598, 24 h; in short: as §1
Pseudomonas aeruginosa = experiment: Antibacterial activity against Pseudomonas aeruginosa MTCC 25668 after 24 hrs by broth microdilution method; format: functional; settings: MTCC 25668, 24 h; in short: as §1
[2] = Potency index, ratio of compound effect to aceclofenac effect for in vitro anti-inflammatory activity using hen egg assessed as inhibition of heat-induced egg albumin denaturation

Row | SMILES | MIC (Escherichia coli) [µg/mL] | inhibition [1] [%] | MIC (Enterococcus faecalis) [µg/mL] | MIC (Staphylococcus aureus) [µg/mL] | MIC (Pseudomonas aeruginosa) [µg/mL] | Ratio [2]
1 | Cc1n[nH]c2c1C(c1cc(=O)oc3c1ccc1ccccc13)C(C#N)=C(N)O2 (stereo unspecified) | 25 (≈ 67.5 µM) | 14.4 | 12.5 (≈ 33.8 µM) | 6.25 (≈ 16.9 µM) | 25 (≈ 67.5 µM) | 
2 | Cc1n[nH]c2c1C(c1cc(=O)oc3ccc(Cl)cc13)CC(=O)O2 (stereo unspecified) | 6.25 (≈ 18.9 µM) | 3.27 | 12.5 (≈ 37.8 µM) | 6.25 (≈ 18.9 µM) | 12.5 (≈ 37.8 µM) | 
3 | Cc1ccc2c(C(CC(=O)O)c3c(C)n[nH]c3O)cc(=O)oc2c1 (stereo unspecified) | 6.25 (≈ 19 µM) | 40.6 | 6.25 (≈ 19 µM) | 3.12 (≈ 9.52 µM) | 12.5 (≈ 38.1 µM) | 
4 | CCOC(=O)C1=C(N)Oc2[nH]nc(C)c2C1c1cc(=O)oc2ccc(OC)cc12 (stereo unspecified) | 6.25 (≈ 15.7 µM) | 51.4 | 3.12 (≈ 7.86 µM) | 1.56 (≈ 3.93 µM) | 6.25 (≈ 15.7 µM) | 10
5 | Cc1ccc2oc(=O)cc(C(CC(=O)O)c3c(C)n[nH]c3O)c2c1 (stereo unspecified) | 12.5 (≈ 38.1 µM) | 37.4 | 6.25 (≈ 19 µM) | 3.12 (≈ 9.52 µM) | 25 (≈ 76.1 µM) | 
6 | Cc1ccc2c(C3C(C#N)=C(N)Oc4[nH]nc(C)c43)cc(=O)oc2c1 (stereo unspecified) | 0.78 (≈ 2.33 µM) | 7.6 | 12.5 (≈ 37.4 µM) | 6.25 (≈ 18.7 µM) | 3.12 (≈ 9.35 µM) | 
7 | Cc1n[nH]c(O)c1C(CC(=O)O)c1cc(=O)oc2ccc(Cl)cc12 (stereo unspecified) | 25 (≈ 71.7 µM) | 42.6 | 6.25 (≈ 17.9 µM) | 1.56 (≈ 4.47 µM) | 50 (≈ 143 µM) | 10
8 | COc1ccc2oc(=O)cc(C3CC(=O)Oc4[nH]nc(C)c43)c2c1 (stereo unspecified) | 6.25 (≈ 19.2 µM) | 29.3 | 6.25 (≈ 19.2 µM) | 3.12 (≈ 9.58 µM) | 6.25 (≈ 19.2 µM) | 
9 | Cc1n[nH]c2c1C(c1cc(=O)oc3ccc(Cl)cc13)C(C#N)=C(N)O2 (stereo unspecified) | 3.12 (≈ 8.81 µM) | 28 | 6.25 (≈ 17.6 µM) | 3.12 (≈ 8.81 µM) | 12.5 (≈ 35.2 µM) | 
10 | COc1ccc2oc(=O)cc(C3C(C#N)=C(N)Oc4[nH]nc(C)c43)c2c1 (stereo unspecified) | 6.25 (≈ 17.8 µM) | 19.1 | 12.5 (≈ 35.7 µM) | 3.12 (≈ 8.92 µM) | 1.56 (≈ 4.45 µM) | 
11 | Cc1n[nH]c2c1C(c1cc(=O)oc3c1ccc1ccccc13)CC(=O)O2 (stereo unspecified) | 12.5 (≈ 36.1 µM) | 1.89 | 12.5 (≈ 36.1 µM) | 12.5 (≈ 36.1 µM) | 6.25 (≈ 18 µM) | 
12 | CCOC(=O)C1=C(N)Oc2[nH]nc(C)c2C1c1cc(=O)oc2cc(C)ccc12 (stereo unspecified) | 3.12 (≈ 8.19 µM) | 28.7 | 25 (≈ 65.6 µM) | 3.12 (≈ 8.19 µM) | 12.5 (≈ 32.8 µM) | 
13 | Cc1ccc2oc(=O)cc(C3CC(=O)Oc4[nH]nc(C)c43)c2c1 (stereo unspecified) | 3.12 (≈ 10.1 µM) | 16 | 12.5 (≈ 40.3 µM) | 6.25 (≈ 20.1 µM) | 12.5 (≈ 40.3 µM) | 
14 | CCOC(=O)C1=C(N)Oc2[nH]nc(C)c2C1c1cc(=O)oc2c1ccc1ccccc12 (stereo unspecified) | 6.25 (≈ 15 µM) | 37.6 | 12.5 (≈ 29.9 µM) | 3.12 (≈ 7.49 µM) | 6.25 (≈ 15 µM) | 
15 | CCOC(=O)C1=C(N)Oc2[nH]nc(C)c2C1c1cc(=O)oc2ccc(Cl)cc12 (stereo unspecified) | 6.25 (≈ 15.6 µM) | 39.1 | 6.25 (≈ 15.6 µM) | 3.12 (≈ 7.78 µM) | 50 (≈ 124 µM) | 
16 | Cc1ccc2c(C3CC(=O)Oc4[nH]nc(C)c43)cc(=O)oc2c1 (stereo unspecified) | 12.5 (≈ 40.3 µM) | 15.8 | 6.25 (≈ 20.1 µM) | 6.25 (≈ 20.1 µM) | 6.25 (≈ 20.1 µM) | 
17 | Cc1ccc2oc(=O)cc(C3C(C#N)=C(N)Oc4[nH]nc(C)c43)c2c1 (stereo unspecified) | 12.5 (≈ 37.4 µM) | 10.3 | 12.5 (≈ 37.4 µM) | 6.25 (≈ 18.7 µM) | 12.5 (≈ 37.4 µM) | 
18 | Cc1n[nH]c(O)c1C(CC(=O)O)c1cc(=O)oc2c1ccc1ccccc12 (stereo unspecified) | 6.25 (≈ 17.2 µM) | 39.8 | 12.5 (≈ 34.3 µM) | 6.25 (≈ 17.2 µM) | 12.5 (≈ 34.3 µM) | 
19 | O=C(O)COC(=O)Cc1ccccc1Nc1c(Cl)cccc1Cl |  | 5.5 |  |  |  | 
20 | CCOC(=O)C1=C(N)Oc2[nH]nc(C)c2C1c1cc(=O)oc2ccc(C)cc12 (stereo unspecified) | 12.5 (≈ 32.8 µM) | 24.8 | 6.25 (≈ 16.4 µM) | 3.12 (≈ 8.19 µM) | 6.25 (≈ 16.4 µM) | 
21 | COc1ccc2oc(=O)cc(C(CC(=O)O)c3c(C)n[nH]c3O)c2c1 (stereo unspecified) | 3.12 (≈ 9.08 µM) | 63.1 | 1.56 (≈ 4.53 µM) | 0.78 (≈ 2.27 µM) | 6.25 (≈ 18.2 µM) | 10
22 | O=C(O)c1cn(C2CC2)c2cc(N3CCNCC3)c(F)cc2c1=O [CIPROFLOXACIN] | 3.12 (≈ 9.43 µM) |  | 6.25 (≈ 18.9 µM) |  |  | 
